Measurements from PubChem BioAssay.
Inconclusive results are not listed.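 How the source made its calls, unless noted: active means inhibition over a set limit, the all-compound mean plus 3 SD, in both replicate runs; inconclusive means over that limit in just one replicate run; inactive means at or under that limit in both runs.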

Experiments:
[1] = S. cerevisiae growth inhibition in permissive medium (OD615), pilot counter-assay for S. cerevisiae lifespan shortening project, permissive growth control (AID 705;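 active means growth inhibition above 25% in both replicates, a cutoff set 3 SD above the mean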); conditions: OD615, 24 h, at 10 µM, stronger effect = higher value
Procedure, shortened: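 System: Engineered DeaD yeast | Buffer or medium: SC raffinose/galactose permissive medium | Doses: 10 µM single dose, 0.25% DMSO | Times: 24 h exposure, 30 °C | Measured by: OD615 turbidity read | Read-out: Yeast growth inhibition indicated by reduced 24 h OD615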

[2] = S. cerevisiae growth inhibition in restrictive medium, OD615, pilot screen, restrictive growth control, yeast lifespan reduction project (AID 706;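 active means growth inhibition above a set limit, 3 SD over mean compound inhibition, in both replicates, cut at about 43% in these data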;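 further: modified DeaD lifespan yeast strain shifted to restrictive glucose medium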); conditions: OD615, 48 h, at 10 µM, stronger effect = higher value
Procedure, shortened: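 Assay system: engineered S. cerevisiae DeaD strain; Buffer or medium: CSMM-D glucose medium; Dosing: 10 µM compound, 0.25% DMSO; Times: cell pre-growth 4 h, compound exposure 48 h, 30 °C; Detection: absorbance (optical density) measured at 615 nm.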

[3] = doxorubicin toxicity protection in MRP-1 cells – H69AR cells, CellTiter-Glo, duplicate, MRP-1 activator project, pilot screen (AID 807;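 active means viability increase at or above a cutoff of the median across tested compounds plus 3 SD, cut at about 8.5% in these data, passing the limit was not always enough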;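 further: compound pretreatment 18-22 h then 72 h combined with doxorubicin; 0% = doxorubicin alone and 100% = vehicle without doxorubicin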); conditions: H69AR viability with doxorubicin, CellTiter-Glo luminescence; at 10 µM; stronger effect = higher value
[4] = viability of HCT116 without oncogenic beta-catenin – human colon tumor cells, pilot screen (AID 823;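 active means cell viability at or below a set limit in both duplicate runs, the limit being the all-compound median minus 4 SD, cut at about 23% in these data, passing the limit was not always enough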;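 further: 0% = wells killed by 20 µM Hyamine and 100% = untreated DMSO cell wells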); conditions: HCT116 beta-catenin knockout viability, CellTiter-Glo, 60 h; at 10 µM; stronger effect = lower value
[5] = viability of PTEN-null HCT116 cells – cell-based, HCT116 clonal line, CellTiter-Glo, pilot screen (AID 824;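 active means viability at or below 27.92% in each of two runs, the all-compound median minus 4 SD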;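 further: 0% = 20 µM Hyamine control and 100% = vehicle cell control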); conditions: HCT116 PTEN-deleted viability, 60 h, at 10 µM, stronger effect = lower value
[6] = RAM pathway blockade in budding yeast – dse1pr::URA3 reporter, 5-FOA selection, pilot screen (AID 869);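 further: 0% = DMSO wells with no growth and 100% = 10 µM 1-NA-PP1 with full growth; RAM network block rescues cells from 5-FOA so hits raise OD615 growth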; conditions: S. cerevisiae dse1pr::URA3 5-FOA growth, OD615, 2 d; at 10 µM; stronger effect = higher value; strain carries analog-sensitive mutant Cbk1 kinase
[7] = RAM signaling pathway blockade in yeast – S. cerevisiae, Pdr1DBD-CYC8 efflux-inhibited sensitized strain, primary screen (AID 1298;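 active means RAM network inhibition above 8.4% in each of two replicates, 3 SD over the compound average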;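 further: 0% = DMSO untreated cells without growth and 100% = 10 µM 1-NA-PP1 full growth; higher means more yeast growth rescued from 5-FOA killing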); conditions: S. cerevisiae cbk1-as DSE1-URA3 strain, 5-FOA growth OD615, 2 d; at 50 µM; stronger effect = higher value

CCC(C(=O)OC)n1cnc2c(nnn2-c2cccc(Cl)c2)c1=O (stereo not drawn)
inactive: growth inhibition [1] -3.35% | growth inhibition [2] -0.405% | viability increase [3] 1.21% | viability [4] 100% | viability [5] 92.1% | inhibition [6] 0.145% | RAM network inhibition [7] 4.91%

O=C(c1cncc(Br)c1)N1CCN(c2ccc(N3CCOCC3)nn2)CC1
inactive: growth inhibition [1] -0.43% | growth inhibition [2] 8.3% | viability increase [3] -2.32% | viability [4] 98.1% | viability [5] 98.5% | inhibition [6] 0.48% | RAM network inhibition [7] 4.09%

O=C(CSc1nnc(Cc2cc(=O)[nH]c(=O)[nH]2)n1-c1ccccc1)N1CCCCC1
inactive: growth inhibition [1] -4.77% | growth inhibition [2] 5.95% | viability increase [3] -2.54% | viability [4] 99.7% | viability [5] 90.4% | inhibition [6] 1.02% | RAM network inhibition [7] -2.08%

CCc1c(C)nc(SCC(=O)Nc2ccc(Br)cc2)[nH]c1=O
inactive: growth inhibition [1] -11.9% | growth inhibition [2] 0.39% | viability increase [3] 1.64% | viability [4] 98.3% | viability [5] 103% | inhibition [6] 1.89% | RAM network inhibition [7] 3.9%

O=C(CSc1ccc2nnc(-c3ccccn3)n2n1)NCc1ccc2c(c1)OCO2
inactive: growth inhibition [1] -0.545% | growth inhibition [2] 21.4% | viability increase [3] -3.68% | viability [4] 91.6% | viability [5] 91.7% | inhibition [6] 2.51% | RAM network inhibition [7] 1.66%

COc1c2c(nc3ccccc13)OC(C(C)(O)COC(C)=O)C2 (stereo not drawn)
inactive: growth inhibition [1] -2.59% | growth inhibition [2] 5.38% | viability increase [3] -1.44% | viability [4] 98.6% | viability [5] 95.7% | inhibition [6] 0.275% | RAM network inhibition [7] 1.41%

Cc1c(C(=O)N2CCCCC2)sc(N)c1C#N
inactive: growth inhibition [1] 4.06% | growth inhibition [2] 4.32% | viability increase [3] -0.95% | viability [4] 96% | viability [5] 95.2% | inhibition [6] -0.355% | RAM network inhibition [7] 1.18%

C=CCn1c(C)nc2c(c1=O)c1nc3ccccc3nc1n2-c1ccc(C)cc1
inactive: growth inhibition [1] -4.19% | growth inhibition [2] -2.97% | viability increase [3] -1.62% | viability [4] 92.3% | viability [5] 82.2% | inhibition [6] 1.32% | RAM network inhibition [7] 4.86%

C(=C\c1ccccc1)/CSc1nnc(-c2cccnc2)o1
inactive: growth inhibition [1] 8.71% | growth inhibition [2] 32.7% | viability increase [3] 0.3% | viability [4] 99.9% | viability [5] 93.1% | inhibition [6] 0.04% | RAM network inhibition [7] 0.25%

O=C(Cn1ncc2c(=O)oc3ccccc3c21)N1CCCN(Cc2ccccc2F)C1
inactive: growth inhibition [1] -3.74% | growth inhibition [2] 2.98% | viability increase [3] -3.74% | viability [4] 101% | viability [5] 94.1% | inhibition [6] 1.55% | RAM network inhibition [7] 1.79%

CCOc1ccc(C2CC(c3ccccc3C)n3ncnc3N2)cc1 (stereo not drawn)
inactive: growth inhibition [1] -6.31% | growth inhibition [2] 13.4% | viability increase [3] -1.48% | viability [4] 87.3% | viability [5] 77.4% | inhibition [6] 1.83% | RAM network inhibition [7] -1.78%

CCOC(=O)COc1cc2c(C(=O)OCC)c(C)oc2cc1Br
inactive: growth inhibition [1] -10% | growth inhibition [2] -2.66% | viability increase [3] -2.07% | viability [4] 89.3% | viability [5] 89.8% | inhibition [6] 1.04% | RAM network inhibition [7] 12.8%

COc1ccc(-n2nnc3c(=O)n(CC(=O)N4CCC(Cc5ccccc5)CC4)cnc32)cc1
inactive: growth inhibition [1] 0.065% | growth inhibition [2] -3.95% | viability increase [3] -1.03% | viability [4] 80.2% | viability [5] 80.3% | inhibition [6] 2.54% | RAM network inhibition [7] 5.24%

Oc1ccc(-c2nc3cnccn3c2Nc2ccc3c(c2)OCCO3)cc1
inactive: growth inhibition [1] 2% | growth inhibition [2] 6.18% | viability increase [3] -6.18% | viability [4] 83.7% | viability [5] 83.8% | inhibition [6] 1.58% | RAM network inhibition [7] 7.64%

CCCSC1=C(C#N)C(c2ccc(Cl)cc2Cl)CC(=O)N1 (stereo not drawn)
inactive: growth inhibition [1] 3.83% | growth inhibition [2] 24% | viability increase [3] -1.42% | viability [4] 83.5% | viability [5] 79.4% | inhibition [6] 1.54% | RAM network inhibition [7] 3.58%

COc1cccc2c(=O)n(CC(=O)NC3CCCCC3)ccc12
inactive: growth inhibition [1] 0.435% | growth inhibition [2] -6.59% | viability increase [3] -1.27% | viability [4] 103% | viability [5] 90.3% | inhibition [6] 1.58% | RAM network inhibition [7] 4.45%

Cc1ccccc1CSc1nnc(-c2ccco2)n1Cc1ccco1
inactive: growth inhibition [1] 5.54% | growth inhibition [2] 10.2% | viability increase [3] -4.14% | viability [4] 82.6% | viability [5] 82.4% | inhibition [6] 0.145% | RAM network inhibition [7] 0.99%

COc1ccc(OC)c(CN2CCN(c3ccccc3OC)CC2)c1
inactive: growth inhibition [1] -7.27% | growth inhibition [2] -8.51% | viability increase [3] -0.4% | viability [4] 61.2% | viability [5] 71.6% | inhibition [6] 1.86% | RAM network inhibition [7] 5.18%

Cc1c(C(=O)NCC2CCCO2)oc2ccc(S(=O)(=O)N3CC(C)CC(C)C3)cc12 (stereo not drawn)
inactive: growth inhibition [1] -2.38% | growth inhibition [2] 14.2% | viability increase [3] -4.71% | viability [4] 44.5% | viability [5] 38.1% | inhibition [6] 3.72% | RAM network inhibition [7] 4.28%

Cn1c(Cn2c(=O)sc3ccccc32)nnc1SCC(=O)NCc1ccccc1Cl
inactive: growth inhibition [1] -7.92% | growth inhibition [2] -13.9% | viability increase [3] -1.32% | viability [4] 100% | viability [5] 103% | inhibition [6] 0.62% | RAM network inhibition [7] 3.96%

CCNc1cc2oc(=O)c(CN3CCOCC3)c(C)c2cc1C
inactive: growth inhibition [1] 4.16% | growth inhibition [2] 6.97% | viability increase [3] -1.46% | viability [4] 91% | viability [5] 94.5% | inhibition [6] 2.04% | RAM network inhibition [7] 0.2%

N#Cc1cn(CC(=O)NCC2CCCO2)c2ccccc12 (stereo not drawn)
inactive: growth inhibition [1] 1.68% | growth inhibition [2] -3% | viability increase [3] -1.75% | viability [4] 93.1% | viability [5] 91.4% | inhibition [6] 1.1% | RAM network inhibition [7] 5.31%

Cc1cccc(-n2c(Cc3cc(=O)[nH]c(=O)[nH]3)nnc2SC(C)C)c1
inactive: growth inhibition [1] -8.09% | growth inhibition [2] -1.15% | viability increase [3] -1.84% | viability [4] 101% | viability [5] 97.7% | inhibition [6] 1.72% | RAM network inhibition [7] 3.87%

O=C(O)CCC(=O)N1CCc2cc(S(=O)(=O)N3CCN(c4ccc(F)cc4)CC3)ccc21
inactive: growth inhibition [1] -4.08% | growth inhibition [2] 6.97% | viability increase [3] -1.31% | viability [4] 97.4% | viability [5] 99% | inhibition [6] 1.94% | RAM network inhibition [7] 4.17%
